Series [1] deals with H9c2. Kind of series: Cytotoxicity in rat H9c2 cells at 5 uM incubated for 24 hrs by LDH release-based spectrofluorimetrical analysis relative to control. In kind it is cell-based. The note with it: h9c2, 24 h. Summed up: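 Cells exposed 24 h to 5 μM drug in DMEM with 10% FBS at 37 °C, 5% CO2. Medium spun 12,000 × g 5 min. Cells sonicated in 82.3 mM triethanolamine phosphate-HCl pH 7.6. LDH in medium and lysate followed 6 min at 340 nm. Extracellular LDH reported as % of total dish activity, duplicate, n = 3, mean ± SD.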

Series [2] deals with U2OS. As to the kind of experiment: Induction of intracellular ROS accumulation in human U2OS cells at 5 uM incubated for 24 hrs by DCFDA-AM probe-based fluorimetrical analysis relative to control. It counts as functional, cell-based. Summed up:
(§1)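 After 24 h at 5 μM, 1×10^6 cells in 0.5 mL PBS were loaded with 5 μM DCFDA-AM for 30 min at 37 °C, spun and resuspended. Fluorescence read at ex 492/em 517 nm, expressed as nmol ROS/mg cell protein. Duplicate, n = 3, mean ± SD.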

Series [3] in a line: Drug uptake in human U2OS/DX30 cells at 5 uM incubated for 24 hrs by fluorimetrical analysis. It counts as ADME, cell-based. Summed up: (§2)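 Intracellular drug measured after 24 h exposure to 5 μM. Cell lysates read fluorimetrically at ex 475/em 553 nm with cell-free blank subtracted. Converted by calibration curve to nmol drug/mg cell protein. Duplicate, n = 3, mean ± SD.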

The target of series [4] is DNA topoisomerase 2-alpha (Homo sapiens) (UniProt P11388). As to the kind of experiment: Inhibition of human topoisomerase 2-mediated DNA cleavage at 5 uM using supercoiled pHOT1 plasmid as substrate by agarose gel electrophoresis.
DNA topoisomerase 2-alpha (Homo sapiens), sequence (P11388 whole entry): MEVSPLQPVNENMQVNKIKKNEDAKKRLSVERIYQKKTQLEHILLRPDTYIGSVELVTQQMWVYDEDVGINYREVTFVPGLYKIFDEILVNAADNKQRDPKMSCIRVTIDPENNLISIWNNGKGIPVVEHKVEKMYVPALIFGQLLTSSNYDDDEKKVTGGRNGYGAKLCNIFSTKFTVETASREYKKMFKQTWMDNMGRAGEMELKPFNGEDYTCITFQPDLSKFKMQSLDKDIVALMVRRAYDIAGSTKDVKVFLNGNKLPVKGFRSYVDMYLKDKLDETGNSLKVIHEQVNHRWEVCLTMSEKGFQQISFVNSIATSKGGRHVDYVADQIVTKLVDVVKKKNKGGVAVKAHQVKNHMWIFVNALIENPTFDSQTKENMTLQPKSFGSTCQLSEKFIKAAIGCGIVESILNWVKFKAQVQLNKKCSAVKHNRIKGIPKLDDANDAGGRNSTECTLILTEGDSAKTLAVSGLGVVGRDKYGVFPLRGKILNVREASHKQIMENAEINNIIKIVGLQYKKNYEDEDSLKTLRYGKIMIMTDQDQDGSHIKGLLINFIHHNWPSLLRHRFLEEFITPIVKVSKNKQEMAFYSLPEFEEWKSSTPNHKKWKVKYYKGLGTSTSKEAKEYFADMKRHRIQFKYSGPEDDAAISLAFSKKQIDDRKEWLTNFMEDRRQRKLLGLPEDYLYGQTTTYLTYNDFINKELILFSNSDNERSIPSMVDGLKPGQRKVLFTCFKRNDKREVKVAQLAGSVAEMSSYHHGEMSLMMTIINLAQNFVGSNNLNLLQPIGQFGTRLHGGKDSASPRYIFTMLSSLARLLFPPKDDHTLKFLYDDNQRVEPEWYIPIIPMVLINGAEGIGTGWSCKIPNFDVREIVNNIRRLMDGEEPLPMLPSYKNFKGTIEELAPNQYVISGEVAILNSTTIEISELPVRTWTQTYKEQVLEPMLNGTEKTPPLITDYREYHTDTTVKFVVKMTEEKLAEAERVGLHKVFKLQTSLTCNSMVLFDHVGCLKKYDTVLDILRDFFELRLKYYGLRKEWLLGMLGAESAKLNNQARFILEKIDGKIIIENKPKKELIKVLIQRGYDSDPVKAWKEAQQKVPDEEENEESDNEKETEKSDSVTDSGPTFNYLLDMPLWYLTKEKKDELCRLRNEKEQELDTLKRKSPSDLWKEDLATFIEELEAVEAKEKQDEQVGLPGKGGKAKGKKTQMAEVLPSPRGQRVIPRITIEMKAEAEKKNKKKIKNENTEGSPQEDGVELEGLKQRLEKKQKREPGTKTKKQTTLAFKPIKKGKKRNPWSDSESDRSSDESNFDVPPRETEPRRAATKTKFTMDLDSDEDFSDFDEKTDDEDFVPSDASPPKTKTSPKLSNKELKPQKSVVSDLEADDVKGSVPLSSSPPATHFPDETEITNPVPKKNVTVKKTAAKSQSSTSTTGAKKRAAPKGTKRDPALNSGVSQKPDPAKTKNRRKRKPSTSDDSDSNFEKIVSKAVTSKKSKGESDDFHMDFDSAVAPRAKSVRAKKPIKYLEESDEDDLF
Series [5] is described as follows: Half life of compound assessed as human serum esterase-mediated degradation at 100 uM by RP-HPLC analysis. In kind it is ADME. The gist of the method: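 10 mM DMSO stock added to human serum pre-warmed to 37 °C, giving 100 μM final. Samples taken over time and deproteinized with equal volume acetonitrile/0.1% HCOOH, then spun 2150 g 10 min and filtered. Analysed by RP-HPLC against 1–200 μM calibration. t1/2 from one-phase exponential decay fit, at least triplicate.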

Series [6] in a line: Stability of compound in pre-heated IMDM at 200 uM at 37 degC by RP-HPLC analysis. In kind it is physicochemical. Summed up:
(§3)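 10 mM DMSO stock diluted into medium pre-warmed to 37 °C, giving 200 μM final, then incubated at 37 °C. Aliquots diluted 1:1 with acetonitrile/0.1% HCOOH, filtered and run on RP-HPLC, quantified against 1–200 μM standards. t1/2 from one-phase exponential decay fit, at least triplicate.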

Series [7] in a line: Drug uptake in human U2OS/DX100 cells at 5 uM incubated for 24 hrs by fluorimetrical analysis. In kind it is ADME, cell-based. The gist of the method: as §2
Series [8] can be described thus: Drug uptake in human U2OS/DX580 cells at 5 uM incubated for 24 hrs by fluorimetrical analysis. It counts as ADME, cell-based. The gist of the method:
as §2

Series [9] has as its system H9c2. As to the kind of experiment: Cytotoxicity in rat H9c2 cells assessed as intracellular ROS accumulation at 5 uM incubated for 24 hrs by DCFDA-AM probe-based fluorimetrical analysis relative to control. In kind it is cell-based. To be noted: h9c2, 24 h. The gist of the method:
as §1

Series [10] deals with Serum. Kind of series: Induction of H2S release from compound in human serum at 100 uM incubated for 1 to 24 hrs using DNS-Az by fluorimetric assay-based HPLC analysis. It counts as functional. Summed up:
(§4)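 Compound at 200 μM initial (half concentration for two low-solubility compounds) in medium or human serum at 37 °C with dansyl azide. Sampled at 1, 4 and 24 h, diluted with CH3CN, spun and filtered. Isocratic RP-HPLC with fluorescence ex 340/em 535 nm. Dansyl amide peak quantified against NaHS calibration as H2S index. At least triplicate.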

Series [11] has as its system H9c2. As to the kind of experiment: Drug uptake in rat H9c2 cells at 5 uM incubated for 24 hrs by fluorimetrical analysis. In kind it is ADME, cell-based. The note with it: h9c2, 24 h. The gist of the method: as §2
Series [12] in a line: Induction of H2S release from compound in IMDM at 100 uM incubated for 1 to 24 hrs using DNS-Az by fluorimetric assay-based HPLC analysis. In kind it is physicochemical. Summed up: as §4
Series [13] can be described thus: Induction of H2S release from compound in DMEM at 100 uM incubated for 1 to 24 hrs using DNS-Az by fluorimetric assay-based HPLC analysis. It counts as physicochemical. Summed up:
as §4

Series [14] in a line: Half life of compound in pre-heated DMEM at 200 uM at 37 degC by RP-HPLC analysis. In kind it is physicochemical. Summed up:
as §3

Series [15] deals with U2OS. As to the kind of experiment: Drug uptake in human U2OS cells at 5 uM incubated for 24 hrs by fluorimetrical analysis. It counts as ADME, cell-based. Summed up:
as §2

Series [16] relates to H9c2. Kind of series: Cytotoxicity in rat H9c2 cells assessed as intracellular ROS accumulation at 5 uM incubated for 24 hrs in presence of hydroxocobalamin by DCFDA-AM probe-based fluorimetrical analysis relative to control. In kind it is cell-based. The note with it: h9c2, 24 h. Summed up: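 H9c2 cells held 24 h with 5 μM drug plus 100 μM hydroxocobalamin, then loaded with 5 μM DCFDA-AM for 30 min at 37 °C. Fluorescence read at 492/517 nm, expressed as nmol ROS/mg protein. Duplicate, n = 3.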

The test system of series [17] is U2OS. Kind of series: Increase in intracellular ROS accumulation in human U2OS/DX580 cells at 5 uM incubated for 24 hrs in presence of hydroxocobalamin by DCFDA-AM probe-based fluorimetrical analysis relative to control. It counts as functional, cell-based. The gist of the method:
(§5)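 Cells grown in DMEM with 10% FBS at 37 °C, 5% CO2, resistant variants selected in 30, 100 or 580 ng/mL doxorubicin; treated 24 h with 5 μM drug plus 100 μM hydroxocobalamin. 1×10^6 cells loaded 30 min at 37 °C with 5 μM DCFDA-AM in PBS; fluorescence at ex 492/em 517 nm, expressed as nmol ROS/mg protein; duplicates, n = 3.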

For series [18], the system named is U2OS. Kind of series: Increase in intracellular ROS accumulation in human U2OS cells at 5 uM incubated for 24 hrs in presence of hydroxocobalamin by DCFDA-AM probe-based fluorimetrical analysis relative to control. In kind it is functional, cell-based. The gist of the method: as §5
The test system of series [19] is U2OS. Kind of series: Induction of intracellular ROS accumulation in human U2OS/DX100 cells at 5 uM incubated for 24 hrs by DCFDA-AM probe-based fluorimetrical analysis relative to control. In kind it is functional, cell-based. Summed up:
as §1

Series [20] has as its system H9c2. As to the kind of experiment: Cytotoxicity in rat H9c2 cells at 5 uM incubated for 24 hrs in presence of NAC by LDH release-based spectrofluorimetrical analysis relative to control. In kind it is cell-based. The note with it: h9c2, 24 h. For orientation: LDH leaks from cells whose membrane has failed.
For series [21], the system named is U2OS. Kind of series: Induction of intracellular ROS accumulation in human U2OS/DX30 cells at 5 uM incubated for 24 hrs by DCFDA-AM probe-based fluorimetrical analysis relative to control. It counts as functional, cell-based. Summed up:
as §1

Series [22] has as its system U2OS. Kind of series: Induction of intracellular ROS accumulation in human U2OS/DX580 cells at 5 uM incubated for 24 hrs by DCFDA-AM probe-based fluorimetrical analysis relative to control. It counts as functional, cell-based. Summed up: as §1
Series [23] concerns U2OS. As to the kind of experiment: Increase in intracellular ROS accumulation in human U2OS/DX30 cells at 5 uM incubated for 24 hrs in presence of hydroxocobalamin by DCFDA-AM probe-based fluorimetrical analysis relative to control. In kind it is functional, cell-based. Summed up: as §5
The subject of series [24] is U2OS. As to the kind of experiment: Increase in intracellular ROS accumulation in human U2OS/DX100 cells at 5 uM incubated for 24 hrs in presence of hydroxocobalamin by DCFDA-AM probe-based fluorimetrical analysis relative to control. In kind it is functional, cell-based. The gist of the method: as §5

Active and inactive are the calls of the source. The rule behind the calls is not given here.

For orientation: half-life means the time in which the quantity being followed falls by half.

Take `COC(=O)c1ccc(C(N)=S)cc1`: in [1], the Activity result was “Toxic”.
Regarding `C=CCSSCCC(=O)OCC(=O)[C@]1(O)Cc2c(O)c3c(c(O)c2[C@@H](O[C@H]2C[C@H](N)[C@H](O)[C@H](C)O2)C1)C(=O)c1c(OC)cccc1C3=O.Cl`, in [2], the outcome was inactive. Moreover, the Drug uptake result in series [3], in series [7], in series [8], in series [11] and in series [15] was “Active” each time. Also, the inhibition entry in [4] is “inactive”. The half-life at 100 µM in [5] is 228 min. Besides, in series [6], the Stability result was “Stable”. In addition, the Activity result in series [9] is listed as “Non-toxic”; in [12], “Not Active”; in series [13] it was “Not Active”; in series [1], “Toxic”; in series [16] it was “Toxic”. For the same molecule, the outcome in [10] was Active. This molecule gave a half-life at 200 µM in [14] of 336 min.
With `COc1cccc2c1C(=O)c1c(O)c3c(c(O)c1C2=O)C[C@@](O)(C(=O)COC(=O)c1ccc(-c2cssc2=S)cc1)C[C@@H]3O[C@H]1C[C@H](N)[C@H](O)[C@H](C)O1.Cl`, the result in [2], in [19], in series [21] and in [22] was inactive. Besides, the Drug uptake result in series [3], in series [7], in [8], in series [11] and in [15] was “Active” throughout. Also, in series [4], the inhibition result is “inactive”. For the same molecule, the outcome in series [17], in series [18], in series [10], in series [23] and in series [24] was Active. For the same molecule, the half-life at 100 µM in series [5] was 276 min. For the same molecule, the Stability result in series [6] is “Stable”. Besides, the Activity result in series [20] was “Non-toxic”; in series [9], “Non-toxic”; in [12], “Active”; in series [13], “Active”; in [1], “Non-toxic”; in [16], “Toxic”. The molecule also gave a half-life at 200 µM in series [14] of 1290 min.
On to `C=CCSCC(NC(C)=O)C(=O)OCC(=O)[C@]1(O)Cc2c(O)c3c(c(O)c2[C@@H](O[C@H]2C[C@H](N)[C@H](O)[C@H](C)O2)C1)C(=O)c1c(OC)cccc1C3=O.Cl` (some centres not stated), for which the result in series [2] and in [10] was inactive. Further, the inhibition entry in [4] is “inactive”. Besides, the half-life at 100 µM in [5] was found to be 11 min. Further, the Stability entry in series [6] is “Unstable”. Further, the Activity entry in [20] is “Non-toxic”; in [9], “Non-toxic”; in [12] it was “Not Active”; in [13] it was “Not Active”; in series [1], “Non-toxic”; in [16] it was “Toxic”. The Drug uptake result in [11] is listed as “Active”. In series [14], this molecule showed a half-life at 200 µM of less than 1 min.
Turning to `COc1cccc2c1C(=O)c1c(O)c3c(c(O)c1C2=O)C[C@@](O)(C(=O)COC(=O)c1csc(=S)s1)C[C@@H]3O[C@H]1C[C@H](N)[C@H](O)[C@H](C)O1.Cl`, the result in [2] was inactive. The inhibition result in [4] is “inactive”. For the same molecule, the half-life at 100 µM in series [5] was 17 min. For the same molecule, in series [6], the Stability entry is “Unstable”. Besides, the Activity entry in series [20] is “Non-toxic”; in [9], “Non-toxic”; in series [12] it was “Not Active”; in [13] it was “Not Active”; in series [1], “Non-toxic”; in series [16] it was “Toxic”. For the same molecule, in [10], the outcome was Active. Also, in [11], the Drug uptake result is “Active”. The same molecule registered a half-life at 200 µM in [14] of 17 min.
Turning to `COc1cccc2c1C(=O)c1c(O)c3c(c(O)c1C2=O)C[C@@](O)(C(=O)COC(=O)c1ccc(C(N)=S)cc1)C[C@@H]3O[C@H]1C[C@H](N)[C@H](O)[C@H](C)O1.Cl`, the result in series [2] was inactive. Also, the Drug uptake entry in series [3], in [7], in series [8], in series [11] and in [15] was “Active” in each case. Further, the inhibition entry in series [4] was “inactive”. Besides, the half-life at 100 µM in series [5] is 38 min. Also, the Stability result in series [6] is given as “Stable”. The Activity result in series [9] is listed as “Non-toxic”; in series [12], “Not Active”; in series [13], “Not Active”; in series [1], “Toxic”; in series [16] it was “Toxic”. Besides, the result in series [10] was Active. For the same molecule, in [14], the half-life at 200 µM was 204 min.
Regarding `COc1cccc2c1C(=O)c1c(O)c3c(c(O)c1C2=O)C[C@@](O)(C(=O)COC(=O)COc1ccc(-c2cc(=S)ss2)cc1)C[C@@H]3O[C@H]1C[C@H](N)[C@H](O)[C@H](C)O1.Cl`, the result in series [2] was inactive. Besides, in [4], the inhibition result is “inactive”. The half-life at 100 µM in series [5] is 3 min. In [6], the Stability entry was “Unstable”. In addition, the Activity result in series [20] is recorded as “Non-toxic”; in series [9] it was “Non-toxic”; in [12], “Not Active”; in [13], “Not Active”; in series [1], “Non-toxic”; in series [16], “Toxic”. Further, the outcome in [10] was Active. Also, in series [11], the Drug uptake result is reported as “Active”. The half-life at 200 µM in series [14] stood at 16 min.
Take `C=CCSSCCC(=O)OCC`: the Activity entry in series [1] is “Toxic”.
